Bioassay records: PubChem BioAssay, several laboratories
The full list was thinned out, with hits kept by preference.
S1P4 antagonist: antagonists of human S1P4 receptor | O95977 | S1P4-expressing cells, antagonist mode, reporter read-out | hit rate 0.26% among 220,000 | AID 1510 | inhibition, % at 4.98 µM; in the data active = inhibition above about 29%
Mdm2 ligase inh: Mdm2 E3 ligase (human) inhibition. Q00987. cell-based MDM2 ubiquitination luciferase reporter, 2 h; 0 = plate control, 100 = twice control, blank-subtracted. signal enhancement, % at 5 µM. hit rate 0.11% among 210,000. AID 1230;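 active = signal enhancement of 30% or more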;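 also: luminescence tracks abundance of the self-degrading MDM2-luciferase fusion protein; higher signal means inhibition of MDM2 E3 ligase activity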
Target sequence (Q00987 whole entry, looked up, the tested form may be a part): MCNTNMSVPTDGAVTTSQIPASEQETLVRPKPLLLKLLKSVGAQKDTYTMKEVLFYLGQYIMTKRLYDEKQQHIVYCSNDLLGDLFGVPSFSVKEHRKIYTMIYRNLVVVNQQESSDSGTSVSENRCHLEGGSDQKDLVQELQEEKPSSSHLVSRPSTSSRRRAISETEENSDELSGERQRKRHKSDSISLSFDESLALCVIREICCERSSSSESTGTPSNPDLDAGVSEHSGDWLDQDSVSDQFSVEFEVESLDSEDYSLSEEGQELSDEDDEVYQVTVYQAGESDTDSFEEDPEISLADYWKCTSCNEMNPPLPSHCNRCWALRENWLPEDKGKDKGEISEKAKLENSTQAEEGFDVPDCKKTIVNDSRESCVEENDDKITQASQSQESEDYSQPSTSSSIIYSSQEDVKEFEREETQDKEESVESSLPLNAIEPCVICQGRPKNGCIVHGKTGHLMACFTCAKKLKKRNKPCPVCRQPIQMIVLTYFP
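Timing – 2 h compound exposure at 37 °C · Assay system – mammalian cells stably expressing self-ubiquitinating, self-degrading MDM2 E3–luciferase fusion · Amount – 2000 cells seeded into each well · Measure – % luminescence enhancement versus blank-corrected plate control mean · Measured by – SteadyLite luminescence, 15 min reagent step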
S1P4 agonist: agonists of human S1P4 receptor | S1P4-expressing cell line, agonist reporter assay | activation, % at 4.98 µM | hit rate 0.35% among 220,000 | AID 1509; in the data active = activation above about 11%
S1P3 antag: antagonists of human S1P3 receptor | CHO S1P3 NFAT-BLA reporter, FRET fluorescence, antagonist mode | inhibition, % at 4.98 µM | hit rate 0.27% among 170,000 | AID 485;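 active = inhibition above the plate cutoff, the mean inhibition of test wells on that plate plus 3 SD, cut at about 28% in these data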;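 also: cells challenged with S1P at its EC80 of 0.8 µM; blue over green emission ratio from cleaved BLA substrate after 4 h stimulation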
L major viab: inhibitors of Leishmania major promastigote growth | Leishmania major promastigotes, resazurin fluorescence viability | inhibition, % at 10 µM | hit rate 9% among 200,000; in the data active = inhibition above about 50%;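 also: promastigotes grown with compound for 44 hours at 28 °C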
Hits are given with their value; 0 = inactive; - = no result shown.

SMILES	S1P4 antagonist	Mdm2 ligase inh	S1P4 agonist	S1P3 antag	L major viab
CC(C)c1cccc(C(C)C)c1OCCCCN1CCCC1	0	0	0	-	92.4
O=C(NC(=S)Nc1ccc(N2CCCC2)cc1)c1ccccc1[N+](=O)[O-]	0	0	0	0	54
CC(C)CCNC(=O)Cn1c(=O)oc2cc(S(=O)(=O)N3CCc4ccccc43)ccc21	0	0	0	0	99
CCCCNC(=O)C1CC(=O)N(c2ccc(OC)cc2)C1c1ccc(OC)cc1 (stereo unspecified)	0	0	0	-	0
N#Cc1c(N2CCCC(O)C2)nc(N)c2c(N)nc3c(c12)CC(=O)N3C12CC3CC(CC(C3)C1)C2 (stereo unspecified)	0	0	0	-	99.1
COCCn1c(COc2ccc(Cl)cc2)nnc1SCC(N)=O	0	0	0	62.5	0
Cc1ccc(-c2nn(-c3cc(N4CCNCC4)ccc3[N+](=O)[O-])c(=O)c3ccccc23)cc1	0	0	0	0	101
CCOC(=O)Cn1c(S(=O)(=O)Cc2ccc(F)cc2)nc(-c2ccccc2)c1-c1ccccc1	0	0	0	-	0
Cn1c(C(=O)N2CCCC(C(=O)c3ccc(C(F)(F)F)cc3)C2)cc(=O)n(C)c1=O (stereo unspecified)	0	0	0	0	0
Cc1cc(Cl)ccc1OCCCC(=O)NCCN1C(=O)S/C(=C\c2cccnc2)C1=O	0	0	0	0	0
CCC1(C)NC(=O)N(CC(=O)N2N=C(c3ccccc3)CC2c2ccc(OC)cc2)C1=O (stereo unspecified)	0	0	0	0	0
COc1ccc2c(c1)Cc1sc(NC(=O)c3cccnc3)nc1-2	0	0	0	0	55.0
O=C(NC(Cc1ccccc1)C(=O)O)/C(=C\c1ccc(Cl)cc1)NC(=O)c1ccccc1 (stereo unspecified)	0	0	0	0	0
N=c1c(C(=O)NCc2ccc(F)cc2)cc2c(=O)n3ccccc3nc2n1Cc1cccnc1	0	0	0	-	71
Cc1cc(C)nc(SCC(=O)Nc2nonc2N)n1	0	0	0	0	0
CCS(=O)(=O)N1CCCC(C(=O)NCCN(C)Cc2ccccc2)C1 (stereo unspecified)	0	0	0	0	0
CN1CCN(c2ccc(S(=O)(=O)N3CCCCC3)cc2NC(=O)c2ccc(C#N)cc2)CC1	0	0	0	0	0
O=C(NCCN1CCOCC1)c1cccc(Cl)c1	0	0	0	0	0
COc1ccc(S(=O)(=O)n2nc(OC(=O)c3cccs3)cc2NC(=O)c2cccs2)cc1	0	-	0	0	0
O=C(Nc1ncc(S(=O)(=O)c2ccc([N+](=O)[O-])cc2)s1)c1ccc2ccccc2c1	0	0	0	0	99
CN1CCN(CC(O)COCCOc2ccc(Br)cc2)CC1 (stereo unspecified)	0	0	0	0	0
COc1cc2ncnc(NCc3ccc(Cl)cc3)c2cc1OC	0	0	0	0	62
Fc1ccccc1NC(=S)N1CCN(c2ccccn2)CC1	0	-	0	0	0
Cc1cc(/C=N\NC(=O)CC(=O)NC2CCCCC2)c(C)n1-c1ccc(Cl)cc1	0	0	0	-	0
Cc1ccc(C(C(=O)NC2CCCCC2)N(Cc2cccnc2)C(=O)C2COc3ccccc3O2)o1 (stereo unspecified)	0	0	0	0	64.0
SMILES	S1P4 antagonist	Mdm2 ligase inh	S1P4 agonist	S1P3 antag	L major viab
CC/C(C)=N/NC(=S)NCc1ccco1	0	0	0	0	0
CC(C)C(c1nnnn1C1CCCCC1)N1CCN(c2ncccn2)CC1 (stereo unspecified)	0	0	0	0	0
Cc1cc(C(=O)N/N=C/c2cccnc2)cs1	0	0	0	0	0
Fc1ccc(NC(=S)N2CCN(C/C=C/c3ccccc3)CC2)c(F)c1	0	0	0	0	81.0
C[n+]1cnc(-c2ccccc2)cc1-c1ccccc1	0	0	0	0	0
CCOC(=O)c1ccc(Oc2c(C)oc3cc(OS(C)(=O)=O)ccc3c2=O)cc1	0	0	0	0	52.9
CCn1c(/N=C/c2ccccc2NS(=O)(=O)c2ccc(C)cc2)nc2ccccc21	0	0	0	0	85
CCN1C(=O)c2cccc3c(S(=O)(=O)NCCc4c[nH]c5ccccc45)ccc1c23	0	0	0	-	99
CCCCCCCCCC[n+]1cccc2c3ccccc3ccc21	0	0	0	0	100
COc1ccc2nc(NC(=O)c3cc(S(=O)(=O)N4CCOCC4)ccc3C)sc2c1	0	0	0	-	56
CC1CCCN(CCC(=O)Nc2ccc(Br)cc2)C1 (stereo unspecified)	0	-	0	-	53
COc1ccc2nc(NC(=O)c3cccc(S(=O)(=O)N4CCOCC4)c3)sc2c1	0	0	0	-	0
CC(NC(=S)Nc1ccc(Cl)cc1)C(c1ccccc1)N1CCOCC1 (stereo unspecified)	0	-	0	0	0
CC(=O)Nc1ccc(Nc2nc(C)c([N+](=O)[O-])c(Nc3ccccc3)n2)cc1	0	0	0	0	91.2
CCN(CC)S(=O)(=O)c1cc(C(=O)OCC(=O)NC2CCCc3ccccc32)ccc1C (stereo unspecified)	0	0	0	0	51.5
NC(=O)COC(=O)c1ccccc1SCC(=O)NC1CCCCCC1	0	0	0	0	0
O=C(O)CC(NC(=O)Cc1ccccc1)c1cc([N+](=O)[O-])ccc1Cl (stereo unspecified)	0	0	0	0	0
CN(C)S(=O)(=O)c1ccc(C(=O)NCC(=O)N/N=C/c2cccs2)cc1	0	0	0	0	0
Cc1nnc(SCC(=O)c2cc(C)n(-c3ccc4c(c3)OCO4)c2C)s1	0	0	0	0	61
COc1ccc(NC(=O)Cn2c(NCC(C)O)nc3ccccc32)cc1Cl (stereo unspecified)	0	0	0	0	0
CCOC(=O)CC(NC(=O)Cc1ccccc1)c1ccccc1Cl (stereo unspecified)	0	0	0	0	0
CC(=O)Nc1ccc(S(=O)(=O)N2c3ccccc3C(C)=CC2(C)C)cc1	0	0	0	0	100
NC(=O)NC(=O)CSc1nc(C2CCCCC2)n(-c2ccccc2)n1	0	0	0	0	0
CC(C)CCNC(=O)C(c1ccc(O)cc1)N(Cc1cccs1)C(=O)C1COc2ccccc2O1 (stereo unspecified)	0	0	0	0	99.7
NS(=O)(=O)c1ccc(N2N=C(c3ccccc3)CC2c2ccc(F)cc2)cc1 (stereo unspecified)	0	0	0	-	98.3
CCOC(=O)COc1ccc(/C=C2\NC(=S)N(CC)C2=O)cc1	0	0	0	0	97.4
COc1ccc(C2C(CN3CCOCC3)C(=O)N2c2ccccc2)cc1 (stereo unspecified)	0	0	0	0	0
Cc1cc(O)c(/C=N/Nc2ccccc2Cl)c(=O)o1	0	0	0	-	0
O=C(Nc1ccc(Cl)c(Cl)c1)Nc1ccc(N2CCCC2)c(S(=O)(=O)Nc2ccccc2Cl)c1	0	0	0	0	99
O=C(c1cccc2ccccc12)N1CCC(N2CCN(c3ccccc3)CC2)CC1	0	0	0	-	95.1
